Experimental data of several laboratories.
ABL1 Y253F: Tyrosine-protein kinase ABL1 (ABL1, Homo sapiens, UniProt P00519, Y253F)
ABL1 non-phosphorylated: Tyrosine-protein kinase ABL1, non-phosphorylated (ABL1, Homo sapiens, UniProt P00519)
ABL1 phosphorylated: Tyrosine-protein kinase ABL1, phosphorylated (ABL1, Homo sapiens, UniProt P00519)
ABL1 F317L: Tyrosine-protein kinase ABL1 (ABL1, Homo sapiens, UniProt P00519, F317L)
ABL1 F317L non-phosphorylated: Tyrosine-protein kinase ABL1, non-phosphorylated (ABL1, Homo sapiens, UniProt P00519, F317L)
ABL1 F317I phosphorylated: Tyrosine-protein kinase ABL1, phosphorylated (ABL1, Homo sapiens, UniProt P00519, F317I)
ABL1 Q252H non-phosphorylated: Tyrosine-protein kinase ABL1, non-phosphorylated (ABL1, Homo sapiens, UniProt P00519, Q252H)
ABL1 F317L phosphorylated: Tyrosine-protein kinase ABL1, phosphorylated (ABL1, Homo sapiens, UniProt P00519, F317L)
ABL1 H396P non-phosphorylated: Tyrosine-protein kinase ABL1, non-phosphorylated (ABL1, Homo sapiens, UniProt P00519, H396P)
ABL1 T315I non-phosphorylated: Tyrosine-protein kinase ABL1, non-phosphorylated (ABL1, Homo sapiens, UniProt P00519, T315I)
ABL1 F317I non-phosphorylated: Tyrosine-protein kinase ABL1, non-phosphorylated (ABL1, Homo sapiens, UniProt P00519, F317I)

CN1CCN(c2ccc(Nc3nccc(-c4cccc([N+](=O)[O-])c4)n3)cc2C(F)(F)F)CC1  remaining binding (ABL1 Y253F; binding; 10 µM): 4%
CC1CCCN1c1nccc(-c2cnn3ncccc23)n1 (stereo not shown)  remaining binding (ABL1 non-phosphorylated; binding; competition with immobilised ligand; 1 µM): 97%
CNC(=O)c1ccc(Nc2ncc(C(F)(F)F)c(NCc3nccnc3N(C)S(C)(=O)=O)n2)cc1  remaining binding (ABL1 non-phosphorylated; cell-free assay; competition with immobilised ligand; 0.1 µM): 88%
COC(=O)Nc1nc2ccc(C(=O)c3ccccc3)cc2[nH]1  remaining binding (ABL1 phosphorylated; cell-free assay; competition with immobilised ligand; 10 µM): 0.9%
c1cnn2ncc(-c3ccnc(N4CCC45COC5)n3)c2c1  remaining binding (ABL1 F317L; binding; 1 µM): 53%
O=C(Nc1c[nH]nc1C(=O)NC1CCNCC1)c1cc(F)cc(F)c1  remaining binding (Tyrosine-protein kinase ABL1, phosphorylated (ABL1, Homo sapiens, UniProt P00519, T315I); binding; competition with immobilised ligand; 1 µM): 98%
O=C(NCCCN1CCOCC1)c1ccc(Nc2ncc(Cl)c(-c3ccc(Cl)s3)n2)cc1  remaining binding (ABL1 F317L non-phosphorylated; binding; competition with immobilised ligand; 1 µM): 71%
c1cncc(-c2cccc(Nc3nccc(NC4CCCCC4)n3)c2)c1  remaining binding (Tyrosine-protein kinase ABL1, phosphorylated (ABL1, Homo sapiens, UniProt P00519, M351T); binding; competition with immobilised ligand; 10 µM): 38%
N[C@H]1CCN(c2nccc(-c3cnn4ncccc34)n2)C1  remaining binding (ABL1 phosphorylated; binding; 1 µM): 88%
C=CC(=O)N1CCC(C(=O)NCC(=O)N2CCN(c3nc(-c4cnc(N)nc4C(F)F)nc(N4CCOCC4)n3)CC2)CC1  remaining binding (Tyrosine-protein kinase ABL1, phosphorylated (ABL1, Homo sapiens, UniProt P00519, Y253F); binding; competition with immobilised ligand; 1 µM): 90%
CN(c1ccnc(CNc2nc(Nc3ccc4c(c3)CC(=O)N4)ncc2C(F)(F)F)n1)S(C)(=O)=O  remaining binding (ABL1 F317I phosphorylated; binding; 1 µM): 79%
O=C(NCCCN1CCOCC1)c1ccc(Nc2nccc(-c3cc4ccccc4s3)n2)cc1  remaining binding (ABL1 phosphorylated; binding; competition with immobilised ligand; 1 µM): 37%
COc1cnc(Nc2cccc(S(N)(=O)=O)c2)nc1N1CCN(c2ccccc2)CC1  remaining binding (ABL1 Q252H non-phosphorylated; binding; competition with immobilised ligand; 1 µM): 78%
C[C@H]1CCN(c2nccc(-c3cnn4ncccc34)n2)C1  remaining binding (ABL1 F317L; binding; 1 µM): 82%
CC(=O)N1CCC(c2ccc(C(=O)NC3=NCCN3)cc2C(F)(F)F)CC1  remaining binding (ABL1 F317L phosphorylated; cell-free assay; competition with immobilised ligand; 1 µM): 95%
CNC(=O)[C@@H]1CC[C@@H](n2c(-c3ccc4cnccc4c3)nc3ccc(C(=O)NCc4cccc(C(N)=O)c4)cc32)C1  remaining binding (ABL1 F317L non-phosphorylated; binding; competition with immobilised ligand; 1 µM): 97%
O=C(c1ccc(Nc2ncc(Cl)c(-c3ccc(Cl)s3)n2)cc1)N1CCC(N2CCCC2)CC1  remaining binding (ABL1 non-phosphorylated; binding; competition with immobilised ligand; 1 µM): 4.3%
O=C(NCC1CCOCC1)c1n[nH]cc1NC(=O)c1c(F)cccc1F  remaining binding (ABL1 H396P non-phosphorylated; binding; competition with immobilised ligand; 1 µM): 76%
Cc1cnc(Nc2ccc(C(=O)N3CCC(N4CCCC4)CC3)cc2)nc1-c1cc2ccccc2s1  remaining binding (ABL1 T315I non-phosphorylated; binding; competition with immobilised ligand; 1 µM): 0.1%
CC1=C(C#N)C(c2ccc3c(c2)c(NC(=O)c2ccccc2C)nn3C)C(C#N)=C(C)N1  remaining binding (ABL1 F317I non-phosphorylated; binding; competition with immobilised ligand; 1 µM): 100%
COc1cnc(Nc2cccc(S(N)(=O)=O)c2)nc1N1CCN(c2ccccc2)C(=O)C1  remaining binding (ABL1 Q252H non-phosphorylated; binding; competition with immobilised ligand; 1 µM): 95%
CCN1CCN(Cc2ccc(C(=O)Nc3ccc(C)c(Oc4ccc5c(c4)CC(=O)N5)c3)cc2C(F)(F)F)CC1  remaining binding (ABL1 F317I phosphorylated; binding; competition with immobilised ligand; 1 µM): 24%
C[C@@H](c1ccc(-n2cnc3c(N)ncnc32)cc1)N1CCc2nn(C)c(Cc3ccccc3)c2C1=O  remaining binding (ABL1 Q252H non-phosphorylated; binding; competition with immobilised ligand; 0.1 µM): 26%
Cc1noc([C@H]2C[C@@H](c3ccc(C(F)(F)F)cc3)CN(C(=O)N3CCS(=O)(=O)C3)C2)n1  remaining binding (ABL1 T315I non-phosphorylated; cell-free assay; competition with immobilised ligand; 1 µM): 100%
Cc1cnn2ncc(-c3ccnc(N(C)C)n3)c2c1  remaining binding (ABL1 Y253F; binding; 1 µM): 85%
COc1cccc(CNC(=O)c2nc3scc(COCc4ccc(C(=O)O)cc4)c3c(=O)[nH]2)c1  remaining binding (ABL1 F317L phosphorylated; cell-free assay; competition with immobilised ligand; 1 µM): 87.2%
CN(c1nccc(-c2cnn3ncccc23)n1)C1CC1  remaining binding (Tyrosine-protein kinase ABL1 (ABL1, Homo sapiens, UniProt P00519, T315I); binding; 1 µM): 100%
O=C(c1ccc(Nc2nccc(-c3cc4ccccc4s3)n2)cc1)N1CCC(N2CCCC2)CC1  remaining binding (ABL1 F317I non-phosphorylated; binding; competition with immobilised ligand; 1 µM): 92%
Cc1cc(NC(=O)c2cccc(S(F)(F)(F)(F)F)c2)cc(-n2ccn3nc(-c4cccnc4)cc23)c1  remaining binding (ABL1 F317I non-phosphorylated; binding; competition with immobilised ligand; 1 µM): 100%
Nc1ncc2c(n1)-c1c([nH]c3ccc(C#CC4CC4)cc13)CCCC2  remaining binding (ABL1 F317L non-phosphorylated; binding; competition with immobilised ligand; 1 µM): 63%
COc1ncc2cc3ccccc3nc2c1C#N  remaining binding (ABL1 Q252H non-phosphorylated; cell-free assay; competition with immobilised ligand; 5 µM): 100%
F[C@@H]1CCN(c2nccc(-c3cnn4ncccc34)n2)C1  remaining binding (Tyrosine-protein kinase ABL1 (ABL1, Homo sapiens, UniProt P00519, E255K); binding; 1 µM): 100%
O=C(c1ccc(Nc2ncc(Cl)c(-c3cc4ccccc4s3)n2)cc1)N1CCC(N2CCCC2)CC1  remaining binding (ABL1 H396P non-phosphorylated; binding; competition with immobilised ligand; 1 µM): 1.8%
CCS(=O)(=O)c1cc2cc(C[C@](O)(CC(C)(C)c3ccc(F)cc3C(N)=O)C(F)(F)F)[nH]c2cn1  remaining binding (ABL1 non-phosphorylated; cell-free assay; competition with immobilised ligand; 1 µM): 100%
